The values below come from ChEMBL document CHEMBL4406803, “A- and D-Ring Structural Modifications of an Androsterone Derivative Inhibiting 17β-Hydroxysteroid Dehydrogenase Type 3: Chemical Synthesis and Structure-Activity Relationships” (J Med Chem, 2019).

For data set [1], the target named is T1, 17-beta-hydroxysteroid dehydrogenase type 3 (Homo sapiens) (UniProt P37058).
T1 sequence (whole entry): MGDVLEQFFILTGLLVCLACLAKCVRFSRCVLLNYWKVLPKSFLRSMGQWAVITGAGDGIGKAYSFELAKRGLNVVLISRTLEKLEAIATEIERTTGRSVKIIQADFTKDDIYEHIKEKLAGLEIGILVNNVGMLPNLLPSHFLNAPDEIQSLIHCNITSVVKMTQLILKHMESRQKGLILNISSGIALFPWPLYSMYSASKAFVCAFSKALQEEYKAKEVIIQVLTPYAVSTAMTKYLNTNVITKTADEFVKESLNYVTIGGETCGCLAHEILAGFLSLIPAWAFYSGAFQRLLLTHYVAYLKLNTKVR
Briefly: Inhibition of 17beta-HSD3 (unknown origin) expressed in human LNCAP cells assessed as reduction in [14C]-testosterone formation from [14C]-4-androstene-3,17-dione at 0.1 uM measured after 1 hr relative to control. In kind it is cell-based. The gist of the method: (§1)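 LNCaP cells stably transfected with 17β-HSD3 were plated at 10,000 per well in hygromycin-free medium and grown 2 days. They were then given 15 nM [14C]-4-androstenedione plus inhibitor at 0.1, 0.5 or 1.0 µM (0.05% DMSO final) for 1 h. Steroids were ether-extracted, separated by TLC and quantified by radioimaging. Results are % inhibition of conversion to T.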

Data set [2] deals with T1, 17-beta-hydroxysteroid dehydrogenase type 3 (Homo sapiens). Briefly: Inhibition of 17beta-HSD3 (unknown origin) expressed in human LNCAP cells assessed as reduction in [14C]-testosterone formation from [14C]-4-androstene-3,17-dione at 0.5 uM measured after 1 hr relative to control. The data set is classed as cell-based. Summed up: as §1
The test system of data set [3] is T47D. As to the kind of experiment: Estrogenic activity in human T47D cells assessed as stimulation of cell proliferation at 1 to 5 uM. The data set is classed as ADME, cell-based.
For data set [4], the target named is T2, 17-beta-hydroxysteroid dehydrogenase type 3 (Rattus norvegicus, UniProt O54939).
T2 sequence (O54939 whole entry): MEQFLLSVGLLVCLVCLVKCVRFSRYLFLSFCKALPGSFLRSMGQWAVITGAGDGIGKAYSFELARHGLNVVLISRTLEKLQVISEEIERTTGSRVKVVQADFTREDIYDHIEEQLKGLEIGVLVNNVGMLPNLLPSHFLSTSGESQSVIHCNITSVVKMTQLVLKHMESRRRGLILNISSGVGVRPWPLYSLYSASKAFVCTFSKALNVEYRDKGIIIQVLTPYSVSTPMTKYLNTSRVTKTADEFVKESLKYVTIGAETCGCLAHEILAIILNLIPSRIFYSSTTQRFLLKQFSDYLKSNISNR
Briefly: Inhibition of 17beta-HSD3 in Sprague-Dawley rat testes microsomal fraction assessed as reduction in [14C]-testosterone formation from [14C]-4-androstene-3,17-dione measured after 2 hrs. Set-up: species or system Testis. The gist of the method: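 The enzyme source was a microsomal fraction from Sprague-Dawley rat testes, prepared by homogenization in phosphate/sucrose/EDTA buffer (pH 7.5) and centrifugation at 100,000 g. The assay ran 2 h at 37 °C in 50 mM sodium phosphate (pH 7.4, 20% glycerol, 1 mM EDTA) with NADPH cofactor and [14C]-4-androstenedione. [14C]-T formation was measured at six inhibitor concentrations in triplicate, and IC50 was fitted from the curves.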

In data set [5] the test system is LAPC4. As to the kind of experiment: Antiproliferative activity against human LAPC4 cells expressing androgen receptor assessed as inhibition of cell proliferation at 0.5 uM supplemented with fresh medium containing compounds every 3 days for 7 days by MTS assay relative to control. The data set is classed as functional. Summed up: (§2)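 Androgen-dependent LAPC-4 cells were seeded at 5,000 per well in IMDM with 5% dextran-coated charcoal-treated FBS and pre-incubated 24 h at 37 °C, 5% CO2. Compounds were added from DMSO stock at 0.1, 0.5 and 1.0 µM, with 0.05% DMSO in controls. Incubation lasted 7 days, with a medium change at day 3. Growth was read by MTS (4 h, 490 nm) as % of untreated control (100%), in triplicate.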
(Formazan colour is commonly taken as a measure of viable cells.)

Data set [6] relates to PC-3. Briefly: Antiproliferative activity against AR-deficient human PC3 cells assessed as reduction in cell proliferation at 1 uM measured after 3 days by MTS assay relative to control. The data set is classed as functional. Also on record: scale not given: the % may be the effect or the level left. The gist of the method:
(§3)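 Androgen-independent PC-3 cells were plated at 3,000 per well in triplicate in RPMI-1640 with 10% FBS. Compounds were added at 0.1, 0.5 and 1.0 µM from DMSO stock, with 0.05% DMSO in controls, and incubated 3 days. Growth was read by MTS (4 h, 490 nm) and expressed as % of non-treated control (100%).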

Data set [7] concerns PC-3. Briefly: Antiproliferative activity against AR-deficient human PC3 cells assessed as reduction in cell proliferation at 0.1 uM measured after 3 days by MTS assay relative to control. In kind it is functional. Set-up: scale not given: the % may be the effect or the level left. The gist of the method:
as §3

In data set [8] the target is T1, 17-beta-hydroxysteroid dehydrogenase type 3 (Homo sapiens). As to the kind of experiment: Inhibition of 17beta-HSD3 (unknown origin) expressed in human LNCAP cells assessed as reduction in [14C]-testosterone formation from [14C]-4-androstene-3,17-dione at 1 uM measured after 1 hr relative to control. The data set is classed as cell-based. The gist of the method:
as §1

In data set [9] the target is T3, 17-beta-hydroxysteroid dehydrogenase type 3 (Homo sapiens, UniProt P37058).
T3 sequence (P37058 whole entry): T1 sequence (whole entry)
Briefly: Inhibition of 17beta-HSD3 (unknown origin) expressed in human LNCAP cells assessed as reduction in [14C]-testosterone formation from [14C]-4-androstene-3,17-dione measured after 1 hr. The data set is classed as cell-based. Summed up: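 Transfected LNCaP[17β-HSD3] cells were incubated 1 h with 15 nM [14C]-4-androstenedione and inhibitor at seven concentrations (0.001–5.0 µM; 0.05% DMSO). [14C]-T formation was measured by TLC and radioimaging. IC50 was obtained by curve fitting, averaging two independent experiments in triplicate.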

Data set [10] is described as follows: Plasma concentration in mouse at 25 mg/kg, sc administered as single dose measured after 3 hrs by LC-MS/MS analysis. In kind it is ADME, organism-based. The gist of the method: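 Female mice were fasted 8 h, then given a single 25 mg/kg subcutaneous dose in 0.1 mL of 0.4% aqueous methylcellulose with 8% DMSO. At 3 h, blood was taken by cardiac puncture into K-EDTA tubes (3 mice per group). Plasma was extracted and analysed by LC-MS/MS against a plasma calibration curve.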

The test system of data set [11] is LAPC4. As to the kind of experiment: Antiproliferative activity against human LAPC4 cells expressing androgen receptor assessed as inhibition of cell proliferation at 0.1 uM supplemented with fresh medium containing compounds every 3 days for 7 days by MTS assay relative to control. In kind it is functional. Summed up:
as §2

In data set [12] the test system is LAPC4. Briefly: Antiproliferative activity against human LAPC4 cells expressing androgen receptor assessed as inhibition of cell proliferation supplemented with fresh medium containing compounds every 3 days for 7 days by MTS assay. The data set is classed as functional, cell-based. The gist of the method: as §2
The subject of data set [13] is T47D. As to the kind of experiment: Antiproliferative activity against human T47D cells assessed as reduction in cell proliferation at 1 to 5 uM. The data set is classed as functional, cell-based.
In data set [14] the test system is LAPC4. Briefly: Antiproliferative activity against human LAPC4 cells expressing androgen receptor assessed as inhibition of cell proliferation at 1 uM supplemented with fresh medium containing compounds every 3 days for 7 days by MTS assay relative to control. In kind it is functional. Summed up: as §2
In data set [15] the test system is PC-3. As to the kind of experiment: Antiproliferative activity against AR-deficient human PC3 cells assessed as reduction in cell proliferation at 0.5 uM measured after 3 days by MTS assay relative to control. The data set is classed as functional. Also on record: scale not given: the % may be the effect or the level left. The gist of the method:
as §3

In data set [16] the test system is LAPC4. Briefly: Antiproliferative activity against human LAPC4 cells expressing androgen receptor assessed as inhibition of cell proliferation at 0.5 uM measured after 3 days by MTS assay relative to control. In kind it is functional. The conditions noted are these: LAPC4, 72 h.
Data set [17] deals with LAPC4. As to the kind of experiment: Antiproliferative activity against human LAPC4 cells expressing androgen receptor assessed as inhibition of cell proliferation at 0.1 uM measured after 3 days by MTS assay relative to control. The data set is classed as functional. The conditions noted are these: LAPC4, 72 h.
The test system of data set [18] is LAPC4. Briefly: Antiproliferative activity against human LAPC4 cells expressing androgen receptor assessed as inhibition of cell proliferation at 1 uM measured after 3 days by MTS assay relative to control. The data set is classed as functional. The conditions noted are these: LAPC4, 72 h.

Active and inactive are the calls of the source. No cut-off for these calls is given here.

Broadly, the inhibition is the relative decrease from the control value, in per cent. A word on the IC50: it is the point on the concentration scale where inhibition reaches its midpoint. As to `CC1CN(S(=O)(=O)c2ccccc2C(F)(F)F)C(C)CN1CCc1ccc2c(c1)CC[C@@H]1[C@@H]2CC[C@]2(C)C(=O)CC[C@@H]12` (stereo not given in full), the inhibition in data set [1] is 38%; in data set [2], 60%; in data set [8], 70%; in the data set on LAPC4 [12] it was “Dose-dependent effect”. For the same compound, the Activity result with T47D [3] is given as “Non-Toxic”; with PC-3 [6] it was 1%; in the data set with PC-3 [7], 1%; with PC-3 [15], 5%. For the same compound, the IC50 is 0.1 µM in data set [4] and 0.13 µM in [9]. Further, the “inhibition (INH)” value stood at 80% in the data set on LAPC4 [5], 48% with LAPC4 [11] and 79% in the data set on LAPC4 [14]. In addition, the concentration at 3 h in data set [10] was determined as 51.6 ng/mL. Moreover, the outcome with T47D [13] was inactive.

In the case of `C#C[C@]1(O)CC[C@H]2[C@@H]3CCc4cc(OC)c(N5CCN(C(=O)[C@@H]6CCCN6C(=O)c6ccc7ccccc7n6)CC5)cc4[C@H]3CC[C@@]21C`, the inhibition at 0.5 µM in the data set on LAPC4 [16] came out at 62%. Besides, the inhibition at 0.1 µM in the data set on LAPC4 [17] amounted to 19%. Moreover, the Activity in the data set with PC-3 [6] is 39%; with PC-3 [7] it was 3%; in the data set with PC-3 [15] it was 20%. For the same compound, the inhibition at 1 µM in the data set on LAPC4 [18] was found to be 69%.

In the case of `CC1CN(S(=O)(=O)c2ccccc2C(F)(F)F)C(C)CN1Cc1cc2c(cc1O)CC[C@@H]1[C@@H]2CC[C@]2(C)C(=O)CC[C@@H]12` (stereo not given in full), the figures for the inhibition in data set [1], in [2] and in [8] were 50%, 76% and 84%, respectively. Moreover, the Activity result in the data set on T47D [3] is “Non-Toxic”; with PC-3 [6], 7%; in the data set on PC-3 [7], 4%; in the data set with PC-3 [15], 5%. In addition, the IC50 in data set [4] is 0.12 µM; in data set [9] it was 0.17 µM. Also, the “inhibition (INH)” value with LAPC4 [5] came to 7%; with LAPC4 [11], 0%; with LAPC4 [14] it was 6%. In addition, the concentration at 3 h in [10] was determined as 89.3 ng/mL. Further, in the data set with T47D [13], the outcome was inactive.
